What is called MBC is the lowest tested concentration that kills the bacteria rather than only halting them.

Bounds are passed on as bounds.

The source of these data is ChEMBL document CHEMBL4350958, “Rational Design of Short Peptide Variants by Using Kunitzin-RE, an Amphibian-Derived Bioactivity Peptide, for Acquired Potent Broad-Spectrum Antimicrobial and Improved Therapeutic Potential of Commensalism Coinfection of Pathogens” (J Med Chem, 2019).

In one series the test system is Candida parapsilosis. As to the kind of experiment: Antifungal activity against Candida parapsilosis cgmcc2.3989 measured after 48 hrs by broth microdilution method. To be noted: Lodderomyces parapsilosis, cgmcc2.3989, 48 h. In kind it is functional. In outline:
(§1)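 Modified CLSI M27-A2 microdilution. Yeast colonies were diluted in MOPS-buffered RPMI 1640 to a final (0.5–1) × 10^3 CFU mL−1 and mixed with an equal volume of peptide serially diluted in 0.2% BSA. After 48 h at 28 °C, MIC was read at A492 as the lowest concentration inhibiting 95% of growth. At least three independent experiments, each with three technical replicates.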
(In broth dilution the organism is exposed to a series of concentrations in liquid medium.)

Series [1] relates to Staphylococcus aureus. Kind of series: Bactericidal activity against Staphylococcus aureus ATCC 29213 incubated for 24 hrs followed by replating on agar plate and measured after overnight incubation. The class given is functional. To be noted: ATCC 29213, 24 h, read-out: MBC>99.9. In outline: (§2)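 After the 24 h, 37 °C MHB microdilution MIC assay, 50 μL from each well was plated on agar and incubated overnight. MBC taken as lowest peptide concentration killing >99.9% of cells. At least three independent experiments, each with three technical replicates.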

In series [2] the test system is Staphylococcus aureus. As to the kind of experiment: Bactericidal activity against Staphylococcus aureus ATCC 25923 incubated for 24 hrs followed by replating on agar plate and measured after overnight incubation. The class given is functional. The note with it: ATCC 25923, 24 h, read-out: MBC>99.9. In outline: as §2
The test system of series [3] is Escherichia coli. As to the kind of experiment: Antibacterial activity against Escherichia coli ATCC 25922 measured after 18 to 24 hrs in presence of MgCl2. In kind it is functional.
For series [4], the system named is Escherichia coli. As to the kind of experiment: Antibacterial activity against Escherichia coli ATCC 25922 measured after 18 to 24 hrs in presence of NaCl. The class given is functional.
Series [5] concerns Staphylococcus aureus. Kind of series: Antibacterial activity against methicillin-resistant Staphylococcus aureus ATCC 43300 measured after 24 hrs. The class given is functional. The note with it: ATCC 43300, 24 h. The procedure, abridged: (§3)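 Broth microdilution modified from NCCLS. Mid-log bacteria at (0.5–1) × 10^5 CFU mL−1 in MHB, mixed with peptides serially diluted in 0.2% BSA. Incubated 24 h at 37 °C, read at A492. MIC taken as lowest concentration giving 95% growth inhibition. At least three independent experiments, each with three technical replicates.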

The test system of series [6] is Salmonella typhimurium. Kind of series: Antibacterial activity against Salmonella typhimurium ATCC 14028 measured after 24 hrs. The class given is functional, Salmonella enterica subsp. enterica serovar Typhimurium. To be noted: Salmonella enterica, ATCC 14028, 24 h. In outline:
(§4)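 Broth microdilution adapted from NCCLS. Mid-log bacteria were diluted in MHB to a final (0.5–1) × 10^5 CFU mL−1. Peptides were serially diluted in 0.2% BSA and mixed with an equal volume of cells. After 24 h at 37 °C, MIC was read at A492 as the lowest concentration inhibiting 95% of growth. At least three independent experiments, each with three technical replicates.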

For series [7], the system named is Staphylococcus aureus. Kind of series: Antibacterial activity against Staphylococcus aureus ATCC 29213 measured after 18 to 24 hrs in presence of CaCl2. The class given is functional.
Series [8] relates to Candida albicans. As to the kind of experiment: Antifungal activity against Candida albicans cgmcc2.2086 measured after 48 hrs by broth microdilution method. In kind it is functional. The note with it: cgmcc2.2086, 48 h. In outline: as §1
The next series relates to Erythrocyte. As to the kind of experiment: Hemolytic activity in human RBC measured after 1 hr. In kind it is ADME, cell-based. The procedure, abridged:
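Fresh healthy-donor human erythrocytes at ~1% (v/v) in PBS pH 7.4, mixed 1:1 with peptide (1–128 µM), 1 h at 37 °C. After centrifugation at 1000×g, supernatant hemoglobin read at 576 nm. Untreated cells set 0% and 0.1% Triton X-100 set 100%. MHC defined as the concentration giving >10% hemolysis. Three or more independent experiments, triplicates.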

Series [9] relates to Escherichia coli. Kind of series: Bactericidal activity against Escherichia coli K88 incubated for 24 hrs followed by replating on agar plate and measured after overnight incubation. The class given is functional. To be noted: K88, 24 h, read-out: MBC>99.9. The procedure, abridged:
(§5)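 Mid-log bacteria diluted in MHB to (0.5–1) × 10^5 CFU/mL and mixed 1:1 with peptide serially diluted in 0.2% BSA. After 24 h at 37 °C, 50 μL of each mixture was plated on agar and incubated overnight. MBC taken as the lowest concentration killing >99.9% of cells. At least three independent experiments, each with three technical replicates.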

In series [10] the test system is Escherichia coli. As to the kind of experiment: Bactericidal activity against Escherichia coli ATCC 25922 incubated for 24 hrs followed by replating on agar plate and measured after overnight incubation. The note with it: ATCC 25922, 24 h, read-out: MBC>99.9. In kind it is functional. In outline: (§6)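 After the 24 h, 37 °C MHB microdilution (0.5–1 × 10^5 CFU mL−1 inoculum, peptides diluted in 0.2% BSA), 50 μL from each well was plated on agar and incubated overnight. MBC was taken as the lowest concentration killing >99.9% of cells. Three or more independent experiments, each with triplicate technical replicates.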

The subject of series [11] is Escherichia coli. Kind of series: Antibacterial activity against Escherichia coli UB1005 measured after 24 hrs. The note with it: UB1005, 24 h. The class given is functional. In outline:
as §4

Series [12] is described as follows: Therapeutic index, ratio of MHC10 for hemolytic activity in human RBC to MIC95 against Candida parapsilosis cgmcc2.3989. In kind it is toxicity. The note with it: human red blood cells (erythrocytes), read-out: TI. The procedure, abridged:
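Therapeutic index = MHC divided by MIC. MHC is the lowest concentration giving >10% lysis of human RBC (1 h, 37 °C, 1-128 µM, A576). MIC is 95% growth inhibition by broth microdilution: bacteria in MHB 24 h at 37 °C; Candida in MOPS-buffered RPMI 1640 at (0.5–1) × 10^3 CFU mL−1, 48 h at 28 °C.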

For series [13], the system named is Candida albicans. Kind of series: Antifungal activity against Candida albicans cgmcc2.2086 measured after 48 hrs in presence of KCl by broth microdilution method. The class given is functional. The note with it: cgmcc2.2086, 48 h.
In series [14] the test system is Salmonella typhimurium. As to the kind of experiment: Bactericidal activity against Salmonella typhimurium C7731 incubated for 24 hrs followed by replating on agar plate and measured after overnight incubation. To be noted: Salmonella enterica, C7731, 24 h; read-out: MBC>99.9. In kind it is functional, Salmonella enterica subsp. enterica serovar Typhimurium. The procedure, abridged:
as §5

In series [15] the test system is Escherichia coli. As to the kind of experiment: Antibacterial activity against Escherichia coli ATCC 25922 measured after 18 to 24 hrs in presence of ZnCl2. In kind it is functional.
In series [16] the test system is Staphylococcus aureus. Kind of series: Antibacterial activity against Staphylococcus aureus ATCC 29213 measured after 24 hrs. The class given is functional. The note with it: ATCC 29213, 24 h. In outline:
as §3

Series [17] deals with Candida albicans. As to the kind of experiment: Antifungal activity against Candida albicans cgmcc2.2086 measured after 48 hrs in presence of CaCl by broth microdilution method. To be noted: cgmcc2.2086, 48 h. In kind it is functional.
In series [18] the test system is Staphylococcus epidermidis. Kind of series: Bactericidal activity against Staphylococcus epidermidis ATCC 12228 incubated for 24 hrs followed by replating on agar plate and measured after overnight incubation. The class given is functional. The note with it: ATCC 12228, 24 h, read-out: MBC>99.9. The procedure, abridged: as §5
The test system of series [19] is Escherichia coli. Kind of series: Antibacterial activity against Escherichia coli ATCC 25922 measured after 18 to 24 hrs in presence of NH4Cl. In kind it is functional.
The nature of series [20]: Antibacterial activity against Salmonella pullorum ATCC 7913 measured after 24 hrs. The note with it: Salmonella enterica, ATCC 7913, 24 h. The class given is functional, Salmonella enterica subsp. enterica serovar Pullorum. The procedure, abridged:
as §4

For the next series, the system named is Pseudomonas aeruginosa. Kind of series: Antibacterial activity against Pseudomonas aeruginosa ATCC 27853 measured after 24 hrs. In kind it is functional. To be noted: ATCC 27853, 24 h. In outline: as §4
Series [21] concerns Escherichia coli. As to the kind of experiment: Bactericidal activity against Escherichia coli 078 incubated for 24 hrs followed by replating on agar plate and measured after overnight incubation. The class given is functional. To be noted: Escherichia coli, 078, 24 h; read-out: MBC>99.9. In outline:
as §6

As to H-AARIILRARFR-NH2, the MIC95 was 16 µM against Candida parapsilosis; 16 µM with Escherichia coli [3]; 32 µM with Escherichia coli [4]; 2 µM in the series on Staphylococcus aureus [5]; 4 µM in the series with Salmonella typhimurium [6]; 16 µM in the series on Staphylococcus aureus [7]. Moreover, the MIC95 came out at 16 µM in the series on Candida albicans [8]; 2 µM in the series with Escherichia coli [11]; 16 µM in the series with Candida albicans [13]; 4 µM with Escherichia coli [15]; 4 µM in the series on Staphylococcus aureus [16]; 64 µM in the series with Candida albicans [17]. Also, the figures for the MIC95 (with Escherichia coli [19]; in [20]; with Pseudomonas aeruginosa) were 2 µM, 4 µM and 16 µM, respectively. Further, the MBC in the series with Staphylococcus aureus [1] stood at 8 µM; in the series with Staphylococcus aureus [2] it was 8 µM; in the series on Escherichia coli [9], 4 µM; in the series with Escherichia coli [10], 4 µM; with Salmonella typhimurium [14], 8 µM; in [18], 4 µM. In the series with Escherichia coli [21], the MBC stood at 4 µM. Moreover, the MHC10 with Erythrocyte is greater than 128 µM. Besides, the selectivity ratio in [12] amounted to 25.4.
With H-AARIILRFRFR-NH2, the MIC95 against Candida parapsilosis is 4 µM; in the series with Escherichia coli [3] it was 32 µM; in the series on Escherichia coli [4], 64 µM; against Staphylococcus aureus [5], 2 µM; with Salmonella typhimurium [6], 4 µM; in the series on Staphylococcus aureus [7], 4 µM. Also, the MIC95 in the series on Candida albicans [8] stood at 8 µM; in the series on Escherichia coli [11] it was 4 µM; in the series on Candida albicans [13] it was 8 µM; with Escherichia coli [15], 4 µM; against Staphylococcus aureus [16], 2 µM; with Candida albicans [17] it was 64 µM. Moreover, the results for the MIC95 (in the series with Escherichia coli [19]; in series [20]; with Pseudomonas aeruginosa) were 4 µM, 4 µM and greater than 128 µM, respectively. Moreover, the MBC turned out to be 4 µM in the series with Staphylococcus aureus [1]; 4 µM in the series with Staphylococcus aureus [2]; 8 µM with Escherichia coli [9]; 8 µM in the series on Escherichia coli [10]; 8 µM in the series with Salmonella typhimurium [14]; 4 µM in series [18]. Moreover, the MBC in the series with Escherichia coli [21] was 8 µM. In the series with Erythrocyte, this substance registered an MHC10 greater than 128 µM. In series [12], the selectivity ratio amounted to 50.8.
Take H-AARIILRGRFR-NH2: the MIC95 in the series on Candida parapsilosis came out at 64 µM; in the series on Escherichia coli [3] it was 16 µM; in the series on Escherichia coli [4] it was 64 µM; with Staphylococcus aureus [5], 8 µM; in the series with Salmonella typhimurium [6], 4 µM; in the series with Staphylococcus aureus [7], 64 µM. For the same substance, the MIC95 is 128 µM against Candida albicans [8]; 4 µM in the series with Escherichia coli [11]; 128 µM with Candida albicans [13]; 4 µM in the series with Escherichia coli [15]; 8 µM against Staphylococcus aureus [16]; greater than 128 µM in the series on Candida albicans [17]. Further, the MIC95 in the series on Escherichia coli [19] worked out at 8 µM; in series [20], 4 µM; against Pseudomonas aeruginosa, 16 µM. For the same substance, the MBC in the series on Staphylococcus aureus [1] was 8 µM; in the series on Staphylococcus aureus [2] it was 32 µM; in the series on Escherichia coli [9] it was 4 µM; with Escherichia coli [10], 8 µM; in the series on Salmonella typhimurium [14] it was 16 µM; in [18] it was 16 µM. Further, the MBC in the series on Escherichia coli [21] came out at 8 µM. In addition, in the series on Erythrocyte, the MHC10 is greater than 128 µM. In addition, the selectivity ratio in series [12] turned out to be 5.04.
